Tests used:
Rattus norvegicus [1] = assay: Antiinflammatory activity in Wistar albino rat assessed as inhibition of carrageenan-induced paw edema at 25 mg/kg, po after 2 hrs (reference value: 1.11 +/- 0.02%); format: functional
Rattus norvegicus [2] = assay: Antiinflammatory activity in Wistar albino rat assessed as inhibition of carrageenan-induced paw edema at 25 mg/kg, po after 1 hr (reference value: 0.85 +/- 0.01%); format: functional
Rattus norvegicus [3] = assay: Antiinflammatory activity in Wistar albino rat assessed as inhibition of carrageenan-induced paw edema at 25 mg/kg, po after 3 hrs (reference value: 1.08 +/- 0.41%); format: functional
Rattus norvegicus [4] = assay: Toxicity in Wistar albino rat assessed as ulcer index at 75 mg/kg/day, po administered for 4 days measured after 12 hrs fasting post-last dose; format: organism-based; set-up: route oral; conditions: in vivo
In short: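 Male Wistar albino rats, 170–200 g, six per group, with control and standard groups. Compounds suspended in 1% w/v Tween 80 in water and dosed orally at 75 mg/kg/day on all 4 days. Rats fasted 12 h after last dose, then decapitated. Stomach opened along greater curvature and washed with distilled water and Krebs solution. Gastric lesions counted and ulcer index calculated per Szelenyi and Thiemer.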

| Structure (SMILES) | inhibition in vivo at 25 mg/kg (Rattus norvegicus [1]) [%] | inhibition in vivo at 25 mg/kg (Rattus norvegicus [2]) [%] | inhibition in vivo at 25 mg/kg (Rattus norvegicus [3]) [%] | UI (Rattus norvegicus [4]) |
| --- | --- | --- | --- | --- |
| CSc1nn(-c2ccccc2)c2nc(Nc3ccccc3)n(-c3ccccc3)c(=O)c12 | 36.6 | 46.1 | 25.4 | 4.66 |
| CSc1nn(-c2ccc([N+](=O)[O-])cc2)c2nc(Nc3ccccc3)n(-c3ccccc3)c(=O)c12 | 37.7 | 42.1 | 26.6 | 7.5 |
| CSc1nn(-c2ccc(S(N)(=O)=O)cc2)c2nc(Nc3ccccc3)n(-c3ccccc3)c(=O)c12 | 54.1 | 68.8 | 35.2 | 7.83 |
| O=c1c2c(Nc3ccccc3)nn(-c3ccccc3)c2nc(Nc2ccccc2)n1-c1ccccc1 | 43.4 | 48.1 | 17.1 | – |
| O=c1c2c(Nc3ccccc3)nn(-c3ccc([N+](=O)[O-])cc3)c2nc(Nc2ccccc2)n1-c1ccccc1 | 40.8 | 43.9 | 14.1 | – |
| NS(=O)(=O)c1ccc(-n2nc(Nc3ccccc3)c3c(=O)n(-c4ccccc4)c(Nc4ccccc4)nc32)cc1 | 54.8 | 60.2 | 39.6 | – |
| O=c1c2c(Nc3ccc([N+](=O)[O-])cc3)nn(-c3ccccc3)c2nc(Nc2ccccc2)n1-c1ccccc1 | 29 | 29.4 | 15.1 | – |
| O=c1c2c(Nc3ccc([N+](=O)[O-])cc3)nn(-c3ccc([N+](=O)[O-])cc3)c2nc(Nc2ccccc2)n1-c1ccccc1 | 19.4 | 23.9 | 16.8 | – |
| NS(=O)(=O)c1ccc(-n2nc(Nc3ccc([N+](=O)[O-])cc3)c3c(=O)n(-c4ccccc4)c(Nc4ccccc4)nc32)cc1 | 55.3 | 67 | 39.1 | – |
| Cc1ccc(Nc2nn(-c3ccccc3)c3nc(Nc4ccccc4)n(-c4ccccc4)c(=O)c23)cc1 | 53.4 | 55.7 | 32.9 | 3.2 |
| Cc1ccc(Nc2nn(-c3ccc([N+](=O)[O-])cc3)c3nc(Nc4ccccc4)n(-c4ccccc4)c(=O)c23)cc1 | 39.8 | 46.6 | 30.2 | 16.72 |
| Cc1ccc(Nc2nn(-c3ccc(S(N)(=O)=O)cc3)c3nc(Nc4ccccc4)n(-c4ccccc4)c(=O)c23)cc1 | 63.4 | 77 | 43.7 | 9.5 |
| O=c1c2c(Nc3ccc(Cl)cc3)nn(-c3ccccc3)c2nc(Nc2ccccc2)n1-c1ccccc1 | 44 | 47.5 | 28.6 | – |
| O=c1c2c(Nc3ccc(Cl)cc3)nn(-c3ccc([N+](=O)[O-])cc3)c2nc(Nc2ccccc2)n1-c1ccccc1 | 39 | 39.6 | 20.6 | – |
| NS(=O)(=O)c1ccc(-n2nc(Nc3ccc(Cl)cc3)c3c(=O)n(-c4ccccc4)c(Nc4ccccc4)nc32)cc1 | 56.3 | 69.8 | 38.3 | – |
| Cc1ccc(-c2cc(C(F)(F)F)nn2-c2ccc(S(N)(=O)=O)cc2)cc1 [CELECOXIB] | 58.6 | 78.1 | 39.6 | 9.58 |
| O=C([O-])Cc1ccccc1Nc1c(Cl)cccc1Cl.[Na+] [DICLOFENAC SODIUM] | 57.2 | 75.8 | 42.8 | 39.17 |
